From paper PMC7919753 (ACS chemical biology, 2020)
Values joined by “and” are separate entries in the source; they are usually repeats but may differ in a detail not shown here. Identical values can stand only once. Like-named read-outs stand apart in the source and are kept apart here.

Assays:
GBM10 spheroids = assay: 3-D spheroid viability assay, GBM10; format: cell-based, human; conditions: for activity in spheroids (in words): concentration-dependent
GBM43 spheroids [1] = assay: 3-D spheroid viability assay, GBM43; format: cell-based, human; conditions: for activity in spheroids (in words): concentration-dependent
Panc10.05 (Pa16C) = assay: PDAC 3-D spheroid model, Panc10.05; format: cell-based; conditions: Homo sapiens, Panc1005, read-out: IC50 (cell viability)
Outline: (§1)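 TdTomato-transduced PDAC cells, kept under 10 passages, were seeded at 1,000 cells/well in ultralow-adherence plates. Medium held 3% reduced-growth-factor Matrigel and 5% FBS. Spheroids were treated on days 4 and 8, and red fluorescence was read on day 12. Percent viability was taken versus media control (mean ± s.d., n = 3). Relative IC50 came from a four-parameter logistic fit by non-linear least squares.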

GAPDH = GAPDH (Homo sapiens, UniProt P04406); assay: Cellular thermal shift assay; format: binding; conditions: GBM43 cells, concentration-dependent, heated to 45 °C
Sequence of GAPDH (P04406 whole entry): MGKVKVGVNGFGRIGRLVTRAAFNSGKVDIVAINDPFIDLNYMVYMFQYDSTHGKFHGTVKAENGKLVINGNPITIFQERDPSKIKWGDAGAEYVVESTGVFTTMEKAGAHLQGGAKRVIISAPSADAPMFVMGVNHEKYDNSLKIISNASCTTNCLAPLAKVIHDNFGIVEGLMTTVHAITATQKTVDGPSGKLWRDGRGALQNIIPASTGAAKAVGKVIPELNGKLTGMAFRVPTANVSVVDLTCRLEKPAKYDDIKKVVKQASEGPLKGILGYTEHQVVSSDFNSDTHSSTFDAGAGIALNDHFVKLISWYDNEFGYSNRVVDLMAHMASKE
Outline: (§2)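 GBM43 cells were exposed to varying concentrations of test compound, then heated to 45 °C. Protein remaining soluble was detected with target-specific antibodies. GAPDH was probed as a control for non-specific binding.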

[2] = system: brain microvascular endothelial cells (BMECs); assay: Effect on brain microvascular endothelial cells, 48 h exposure; format: cell-based; conditions: Endothelial cell, read-out: IC50 (effect on BMECs)
[3] = system: brain microvascular endothelial cells (BMECs); assay: Matrigel-based tube formation assay; conditions: Endothelial cell, 8 h, read-out: IC50 (tube formation)
Outline: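 Primary brain microvascular endothelial cells, 15,000 per well in EGM-2, were seeded on Matrigel pre-solidified 20 min at 37 °C. Test compound was added in DMSO. Tubes were observed every 2 h by brightfield and imaged at 8 h. Total tubule length from six images per treatment was normalised to DMSO. Treatments were compared to DMSO by one-way ANOVA with Dunnett's test.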

astrocytes = assay: Astrocyte monolayer cell proliferation assay; format: cell-based, human; conditions: 2-D monolayer assay, up to 100 μM, 3 days
Outline: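 Primary human fetal astrocytes were seeded at 8 × 10³/well in DMEM with 10% FBS and 1% penicillin/streptomycin. They were incubated 3 days with DMSO or test compound. MTS reagent was then added and incubated 1 h at 37 °C, and absorbance was read at 490 nm. Run in triplicate.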

[4] = Stability in buffer by HPLC; format: physicochemical
RACK1 [5] = target: T1, RACK1 (Homo sapiens, UniProt P63244); assay: Thermal proteome profiling in GBM43 cells; format: binding; conditions: 10 μM, six temperatures 37-60 °C, cutoff ΔTm ≥ 3 °C
Outline: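 GBM43 cells in PBS with protease inhibitors were treated 1 h at 37 °C with 10 µM test compound or DMSO. Fractions of 5 × 10⁶ cells were heated 3 min at 37, 40, 45, 50, 55 or 60 °C, then freeze-thaw lysed and spun at 100,000 × g. Soluble proteins were trypsin-digested and quantified by label-free LC-MS/MS. iBAQ-based melting curves gave ΔTm (treatment − vehicle), with a ≥3.0 cutoff.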

Pa02C = assay: PDAC 3-D spheroid model, Pa02C; format: cell-based, human; conditions: Pa02C PDAC spheroids, concentration-dependent
Outline: as §1

Panc198 (Pa20C) = assay: PDAC 3-D spheroid model, Panc198; format: cell-based, human; conditions: Panc198 PDAC spheroids, concentration-dependent
Outline: as §1

CD34+ progenitor cells = assay: Colony-forming unit; format: cell-based, human; conditions: colony formation assay, up to 100 μM, day 14
Outline: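 Purified human umbilical cord blood CD34+ cells were incubated with test compound. They were plated with compound at 2 × 10³ cells per 35 mm dish in MethoCult H4434. Clonogenic progenitor colonies were counted by light microscopy on day 14 after exposure. IC50 came from dose-response curves.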

RACK1 [6] = target: T1, RACK1; assay: Cellular thermal shift assay; format: binding; conditions: GBM43 cells, concentration-dependent, 6 h treatment, heated to 45 °C, vs DMSO
Outline: as §2

SJ-GBM2 spheroids = assay: 3-D spheroid viability assay, SJ-GBM2; format: cell-based, human; conditions: for activity in spheroids (in words): concentration-dependent
GBM43 spheroids [7] = conditions: read-out: IC50 (cell viability); GBM43, standard-of-care comparison; cited from earlier work

What does the source list for `O=NN(CCCl)C(=O)NC1CCCCC1` [CCNU, lomustine, reference compound]?
inhibition of cell viability (GBM10 spheroids; at 100 μM): about 50%; inhibition of cell viability (GBM43 spheroids [1]; GBM43 spheroids, at 100 μM): about 50%

For `COc1cc2c(cc1NC(=O)C1CCC(=O)N1S(=O)(=O)c1ccc(C)cc1)oc1ccccc12` (stereo not shown) [Compound 1, N-(2-Methoxydibenzo[b,d]furan-3-yl)-5-oxo-1-tosylpyrrolidine-2-carboxamide], which IC50 (Panc10.05 (Pa16C)) is on record?
The IC50 was 26 ± 5.9 µM.

What about the “GAPDH abundance after heating (CETSA)” value (GAPDH) of the same molecule?
The value was “no difference in protein abundance”.

What about the IC50 [2] of the same molecule?
Its IC50 is 3.5 µM.

What about the IC50 [3] of the same molecule?
The IC50 was roughly 0.1 µM.

What about the “inhibition of cell viability” value (GBM43 spheroids [1]; GBM43 spheroids, single concentration 25 μM) of the same molecule?
Its value is 90%.

What about the IC50 (GBM43 spheroids [1]; Homo sapiens, 120 h, read-out: IC50 (cell viability)) of the same molecule?
Its IC50 is 3.7 ± 0.1 µM.

And the “effect on cell viability of astrocytes” value (astrocytes)?
The value was “no effect”.

What about the “stability following incubation in buffer” value [4] of the same molecule?
The value was “stable”.

And the “thermal shift of RACK1 (ΔTm)” value (RACK1 [5])?
The value was “significant thermal shift”.

What about the “activity in spheroid model” value (Pa02C) of the same molecule?
The value was “no activity”.

And the “activity in spheroid model” value (Panc198 (Pa20C))?
The value was “no activity”.

And the “effect on cell viability of CD34+ cells” value (CD34+ progenitor cells)?
Its value is “no effect”.

With `COc1cc2c(cc1NC(=O)C1CCCN1S(=O)(=O)c1ccc(C)cc1)oc1ccccc12` (stereo not shown) [Compound 22, N-(2-Methoxydibenzo[b,d]furan-3-yl)-1-tosylpyrrolidine-2-carboxamide] as the molecule, how does the “RACK1 abundance after heating (CETSA)” value (RACK1 [6]) read?
The value was “did not affect protein abundance”.

And the “activity in spheroids (in words)” value (GBM10 spheroids)?
The value was “loss of activity”.

And the “activity in spheroids (in words)” value (GBM43 spheroids [1]; GBM43 spheroids)?
Its value is “loss of activity”.

Which “activity in spheroids (in words)” value (GBM10 spheroids) does the source give for `COc1cc2c(cc1NC(=O)C1CCC(=O)N1Cc1ccc(C)cc1)oc1ccccc12` (stereo not shown) [Compound 23, N-(2-Methoxydibenzo[b,d]furan-3-yl)-1-(4-methylbenzyl)-5-oxopyrrolidine-2-carboxamide] here?
The value was “loss of activity”.

What about the “activity in spheroids (in words)” value (GBM43 spheroids [1]; GBM43 spheroids) of the same molecule?
Its value is “loss of activity”.

For `COc1cc2c(cc1NC(=O)C1CCC(=O)N1)oc1ccccc12` (stereo not shown) [Compound 24, N-(2-Methoxydibenzo[b,d]furan-3-yl)-5-oxopyrrolidine-2-carboxamide], which “activity in spheroids (in words)” value (GBM10 spheroids) is on record?
The value was “loss of activity”.

What about the “activity in spheroids (in words)” value (GBM43 spheroids [1]; GBM43 spheroids) of the same molecule?
Its value is “loss of activity”.

Which “fold decrease in IC50 compared to 1” value (GBM10 spheroids) does the source give for `COc1cc2c(cc1NC(=O)C1CCC(=O)N1S(=O)(=O)c1ccc(C(F)(F)F)cc1)oc1ccccc12` (stereo not shown) [Compound 25, N-(2-Methoxydibenzo[b,d]furan-3-yl)-5-oxo-1-((4-(trifluoromethyl)phenyl)sulfonyl)pyrrolidine-2-carboxamide] here?
The value was roughly 10 fold.

What about the “fold decrease in IC50 compared to 1” value (GBM43 spheroids [1]; GBM43 spheroids) of the same molecule?
The value was roughly 10 fold.

And the “fold decrease in IC50 compared to 1” value (SJ-GBM2 spheroids)?
The value was roughly 10 fold.

For `COc1cc2c(cc1NC(=O)C1CCC(=O)N1S(=O)(=O)c1ccc(C)cc1)oc1ccc(Cl)cc12` (stereo not shown) [Compound 26, N-(8-Chloro-2-methoxydibenzo[b,d]furan-3-yl)-5-oxo-1-tosylpyrrolidine-2-carboxamide], which “activity in spheroids (in words)” value (GBM10 spheroids) is on record?
Its value is “no activity”.

And the “activity in spheroids (in words)” value (GBM43 spheroids [1]; GBM43 spheroids)?
Its value is “no activity”.

What about the “activity in spheroids (in words)” value (SJ-GBM2 spheroids) of the same molecule?
The value was “no activity”.

What does the source list for `COc1cc2c(cc1NC(=O)C1CCC(=O)N1S(=O)(=O)c1ccc(C)cc1)oc1cc(Cl)ccc12` (stereo not shown) [Compound 27, N-(7-Chloro-2-methoxydibenzo[b,d]furan-3-yl)-5-oxo-1-tosylpyrrolidine-2-carboxamide]?
activity in spheroids (in words) (GBM10 spheroids): no activity; activity in spheroids (in words) (GBM43 spheroids [1]; GBM43 spheroids): no activity; activity in spheroids (in words) (SJ-GBM2 spheroids): no activity

Which IC50 (GBM43 spheroids [7]) does the source give for `Cn1nnc2c(C(N)=O)ncn2c1=O` [temozolomide] here?
The IC50 was 244 µM and ~250 µM.
